Data as given in PMC5954213 (Molecular pharmaceutics, 2018).
Entries after “also recorded” stand apart in the source; their conditions may differ.

Experiments:
[1] = In vitro microsomal stability, mouse; assay type: in vitro ADME
[2] = tested on: ova s/c mice; experiment: Cytokine expression in lung homogenate; assay type: in vivo, mouse; conditions: 100 mg/kg p.o. twice daily 5 days
Method in brief: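 Male Balb/c mice were ova/alum-sensitized i.p. on days 0, 7 and 14, then challenged i.n. with ova for 5 days. During challenge they received test compound 100 mg/kg or vehicle (2% HPMC, 2.5% PEG) by oral gavage b.i.d. for 5 days. Snap-frozen whole lung was homogenized in T-PER with protease inhibitors and spun 10,000 rpm for 5 min. Supernatant went to a Th1/Th2/Th17 cytometric bead array on flow cytometry. n = 10/group, one-way ANOVA versus vehicle.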

[3] = tested on: peripheral GABAAR; experiment: NIMH Psychoactive Drug Screening Program; assay type: binding; conditions: 10 μM
[4] = tested on: ova s/c BALB/c mice; experiment: Quantification of airway inflammatory cells in BALF by flow cytometry; assay type: in vivo, mouse
[5] = tested on: ova s/c mice; experiment: EdU staining of lung sections; assay type: in vivo, mouse; conditions: 100 mg/kg; compared to vehicle-treated ova s/c mice
Method in brief: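 Ova s/c mice were dosed orally with test compound 100 mg/kg b.i.d. for 5 days or with vehicle. They received EdU 100 mg/kg i.p. once and were euthanized 4 h later. Lungs were formalin-fixed and paraffin-embedded, and 6 μm sections were permeabilized with 0.5% Triton X-100 for 20 min. EdU was click-labelled with Alexa Fluor 488 azide for 30 min in the dark, with Hoechst 33342 counterstain. Sections were read by fluorescence microscopy.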

[6] = tested on: mice; experiment: Sensorimotor coordination study using a rotarod apparatus; assay type: in vivo, mouse; conditions: 100 mg/kg oral; 15 rpm, 3 minutes, three time points
Method in brief: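 Mice were dosed orally with 100 mg/kg test compound or vehicle (2% HPMC, 2.5% PEG), n = 9. They were tested on a rotarod at 15 rpm for up to 3 min at three time points, and time balanced was recorded. The control was diazepam 5 mg/kg i.p. in 5% DMSO/35% propylene glycol/60% PBS.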

[7] = tested on: guinea pig airway smooth muscle contracted with 1 μM substance P; experiment: Relaxation of substance P-contracted guinea pig tracheal rings
[8] = In vitro microsomal stability, human; assay type: in vitro ADME
[9] = tested on: ova s/c BALB/c mice; experiment: Airway hyperresponsiveness; assay type: in vivo, mouse
[10] = tested on: ova s/c mice; experiment: Mucin volume density in lung sections; assay type: in vivo, mouse
[11] = tested on: α1-3,5β3γ2 GABAARs; assay type: cell-based; conditions: 0.1 μM or 1 μM, current evoked by GABA
Method in brief: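 Cells were transiently transfected with the indicated α subunit plus β3 and γ2L. Mean enhancement of the GABA-evoked current by 0.1 or 1 μM test compound was measured by patch clamp, n = 5, mean ± SEM.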

[12] = Pharmacokinetic profile in mouse blood, lungs and brain; assay type: in vivo
Method in brief: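 Mice received a single oral gavage of 25 mg/kg test compound, suspended by grinding with PEG and then adding 2% HPMC (final vehicle 2% HPMC, 2.5% PEG). Blood, lung and brain were sampled over time and analysed by LC-MS/MS. Tmax, Cmax, AUC and elimination rate constant were calculated from the concentration-time profiles.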

[13] = tested on: CD4+ T lymphocytes isolated from ova s/c mice; experiment: Automated patch clamp with CD4+ T lymphocytes in the presence of 600 nM GABA; assay type: cell-based, mouse
Method in brief: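 Splenic CD4+ T cells from ova s/c BALB/c mice were magnetically enriched after RBC lysis, then suspended at 5x10^6 cells/ml in extracellular solution (pH 7.4) with CsCl-based intracellular solution (pH 7.2). Automated whole-cell patch clamp was held at −80 mV. Test compound (final DMSO 0.1%) was applied for 3 s with 600 nM GABA, which was set as 100%. Eight independent runs, n = 12. EC50 and top came from a sigmoidal fit.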

[14] = Mouse plasma protein binding; assay type: in vitro ADME

Which “microsomal stability t1/2” value [1] does the source give for `C[C@H]1N=C(c2ccccc2F)c2cc(Br)ccc2-n2cnc(C(=O)O)c21` [MIDD0301] here?
The value was 549 min.

And the “IFN-γ concentration in lung homogenates” value [2]?
The value was “not altered significantly”.

What about the “IL-2 concentration in lung homogenates” value [2] of the same molecule?
Its value is “not altered significantly”.

What about the “IL-6 concentration in lung homogenates” value [2] of the same molecule?
The value was “not altered significantly”.

And the “IL-10 expression in the lung” value [2]?
The value was “not significantly altered”.

And the “IL-17A levels in lung homogenates” value [2]?
The value was “significantly reduced”.

And the “lung TNF-α levels” value [2]?
The value was “decreased”.

What about the “IL-4 levels in lung homogenates” value ([2]; vs vehicle-treated ova s/c mice) of the same molecule?
The value was “reduced”.

And the binding [3]?
The binding was “no significant binding”.

What about the “number of BALF CD4+ T cells” value ([4]; 20 mg/kg p.o. b.i.d. 5 days) of the same molecule?
Its value is “significantly reduced”.

What about the “number of BALF CD4+ T cells” value ([4]; 50 mg/kg p.o. b.i.d. 5 days) of the same molecule?
Its value is “significantly reduced”.

And the “BALF F4/80+ cells (macrophages)” value ([4]; 100 mg/kg p.o. b.i.d. 5 days)?
Its value is “reduced their numbers significantly”.

And the “BALF Siglec F+ cell population (eosinophils/alveolar macrophages)” value ([4]; 100 mg/kg p.o. b.i.d. 5 days)?
The value was “reduced their numbers significantly”.

And the “number of BALF CD4+ T cells” value ([4]; 100 mg/kg p.o. b.i.d. 5 days)?
Its value is “significantly reduced”.

What about the “total inflammatory cells (CD45+) in BALF” value ([4]; 100 mg/kg p.o. b.i.d. 5 days) of the same molecule?
Its value is “significant suppression”.

And the “EdU cell staining of lung sections (alveolar region)” value [5]?
The value was “reduced cell staining”.

And the “sensorimotor inhibition on rotarod” value [6]?
The value was “absence of sensorimotor inhibition”.

And the “time to partial relaxation of muscle constriction” value ([7]; 25 μM in organ bath)?
Its value is no more than 15 min.

And the “reversibility of relaxation effect” value ([7]; ASM washed with buffer and contracted again with substance P)?
Its value is “reversible”.

And the “pharmaceutically active concentration in tissue” value ([7]; assuming tracheal concentration is 10% of organ bath concentration)?
Its value is “single digit micromolar concentration”.

What about the “smooth muscle relaxation compared with compound 2” value ([7]; comparison with compound 2 data of ref 13) of the same molecule?
The value was “more pronounced smooth muscle relaxation”.

And the “concentration giving significant relaxation of pre-contracted smooth muscle” value ([7]; substance P 1 μM, 60 minute assay, vs vehicle 0.1% DMSO)?
Its value is no less than 25 µM.

What about the “microsomal stability t1/2” value [8] of the same molecule?
The value was 1546 min.

And the “effect on AHR (sRaw)” value ([9]; 20 mg/kg p.o. b.i.d. 5 days, 12.5 mg/ml methacholine)?
Its value is “downward trend; also recorded: did not reduce AHR significantly”.

And the “effect on AHR (sRaw)” value ([9]; 50 mg/kg p.o. b.i.d. 5 days, 12.5 mg/ml methacholine)?
Its value is “sufficient to overcome induced AHR”.

And the “effect on AHR (sRaw)” value ([9]; 100 mg/kg p.o. b.i.d. 5 days, 12.5 mg/ml nebulized methacholine)?
Its value is “significantly reduced AHR”.

And the “mucous production in the airways (mucin volume density)” value (from here on “mucous production in the airways”) ([10]; 20 mg/kg b.i.d. 5 days)?
Its value is “did not produce a significant change”.

And the “mucous production in the airways” value ([10]; 50 mg/kg b.i.d. 5 days)?
The value was “did not produce a significant change”.

What about the “mucous production in the airways” value ([10]; 100 mg/kg b.i.d. 5 days) of the same molecule?
The value was “did not produce a significant change”.

And the “activation of GABAARs among alpha subtypes tested” value [11]?
Its value is “activating GABAARs strongly”.

What about the “blood brain barrier penetration” value ([12]; 25 mg/kg single oral) of the same molecule?
The value was “Poor”.

And the Tmax ([12]; blood and lung, 25 mg/kg single oral)?
Its Tmax is no more than 40 min.

What about the AUC ([12]; blood, 25 mg/kg single oral) of the same molecule?
Its AUC is 2087.1 µg·min/g.

What about the Cmax ([12]; blood, 25 mg/kg single oral) of the same molecule?
The Cmax was 8.24 µg/g.

And the half-life ([12]; blood, 25 mg/kg single oral)?
The half-life was 836 min.

And the rate of elimination ([12]; blood, 25 mg/kg single oral)?
The rate of elimination was 0.001 min⁻¹.

What about the AUC ([12]; brain, 25 mg/kg single oral) of the same molecule?
The AUC was 107.7 µg·min/g.

What about the “elimination rate compared with blood” value ([12]; lung tissue, 25 mg/kg single oral) of the same molecule?
The value was “somewhat faster”.

What about the AUC ([12]; lung, 25 mg/kg single oral) of the same molecule?
Its AUC is 1390.5 µg·min/g.

What about the Cmax ([12]; lungs, 25 mg/kg single oral) of the same molecule?
The Cmax was 4.39 µg/g.

What about the half-life ([12]; pharmacokinetic studies, as stated in abstract) of the same molecule?
Its half-life is roughly 840 min.

What about the “concentration at which current change saturated” value ([13]; 600 nM GABA) of the same molecule?
Its value is 100 nM.

And the maximal potentiation ([13]; 600 nM GABA = 100 %)?
The maximal potentiation was 512%.

What about the EC50 ([13]; read-out: EC50 of current potentiation, 600 nM GABA) of the same molecule?
Its EC50 is 17 nM.

And the plasma protein binding [14]?
The plasma protein binding was 88%.

What does the source list for `OCc1cc(C(O)CNCCCCCCOCCCCc2ccccc2)ccc1O` (stereo not shown) [salmeterol, reference compound]?
BALF eosinophil population ([4]; 1 mg/kg p.o. b.i.d. 5 days): no significant effect; BALF macrophage population ([4]; 1 mg/kg p.o. b.i.d. 5 days): no significant effect; number of BALF CD4+ T cells ([4]; 1 mg/kg p.o. b.i.d. 5 days): reduced; total inflammatory cells (leukocyte numbers) in BALF ([4]; 1 mg/kg p.o. b.i.d. 5 days): did not significantly change; effect on AHR (sRaw) ([9]; 1 mg/kg p.o. b.i.d. 5 days): no anti-AHR effect; effect on AHR (sRaw) ([9]; single oral dose 10 mg/kg acutely before measurement (data not shown)): without any significant effect on AHR; mucous levels in the airways ([10]; 1 mg/kg b.i.d. 5 days): no effect
